Measurements from ChEMBL document CHEMBL5236619, “Design and Optimization of 1H-1,2,3-Triazole-4-carboxamides as Novel, Potent, and Selective Inverse Agonists and Antagonists of PXR” (J Med Chem, 2022).
Activity calls are given as the source filed them. The calls are words filed in the database; no cut-off is given here.

Experiments:
[1] = target: T1, Nuclear receptor subfamily 1 group I member 2 (Homo sapiens, UniProt O75469); test: Inhibition of BODIPY FL vindoline binding to recombinant human GST-tagged PXR LBD (111 to 434 residues) expressed in baculovirus infected insect cells incubated for 1 mins under shaking condition followed by 60 mins under dark condition by TR-FRET assay
T1 sequence (O75469 whole entry): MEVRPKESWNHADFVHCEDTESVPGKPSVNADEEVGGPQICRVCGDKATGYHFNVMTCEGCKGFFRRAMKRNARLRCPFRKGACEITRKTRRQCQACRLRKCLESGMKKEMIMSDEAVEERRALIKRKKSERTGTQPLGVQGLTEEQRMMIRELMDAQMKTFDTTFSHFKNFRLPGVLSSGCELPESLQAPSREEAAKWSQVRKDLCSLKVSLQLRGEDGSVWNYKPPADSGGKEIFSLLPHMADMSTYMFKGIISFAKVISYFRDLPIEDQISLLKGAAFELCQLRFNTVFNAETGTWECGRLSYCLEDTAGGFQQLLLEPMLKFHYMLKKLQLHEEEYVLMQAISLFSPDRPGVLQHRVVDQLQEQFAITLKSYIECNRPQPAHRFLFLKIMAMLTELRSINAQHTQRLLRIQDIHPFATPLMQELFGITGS

[2] = target: T1, Nuclear receptor subfamily 1 group I member 2; test: Inverse agonist activity at human PXR in human HepG2 cells co-expressing luciferase gene under control of CYP3A4 promoter assessed as inhibition in receptor basal activity at 30 uM incubated for 24 hrs by luminescence based analysis; conditions: hepg2, 24 h
[3] = target: T1, Nuclear receptor subfamily 1 group I member 2; test: Agonist activity at human PXR in human HepG2 cells co-expressing luciferase gene under control of CYP3A4 promoter assessed as transcriptional activation incubated for 24 hrs by luminescence based analysis
[4] = target: T2, PXR (NR1I2) ligand binding domain (Homo sapiens, UniProt O75469); test: Inhibition of BODIPY FL vindoline binding to recombinant human GST-tagged PXR LBD (111 to 434 residues) expressed in baculovirus infected insect cells at 10 uM incubated for 1 mins under shaking condition followed by 60 mins under dark condition by TR-FRET assay relative to control; conditions: probe BODIPY FL vindoline, time 61 min
T2 sequence (O75469 whole entry): T1 sequence (O75469 whole entry)

[5] = target: T1, Nuclear receptor subfamily 1 group I member 2; test: Antagonist activity at human PXR in human HepG2 cells co-expressing luciferase gene under control of CYP3A4 promoter assessed as inhibition in rifampicin-induced receptor activation at 30 uM incubated for 24 hrs by luminescence based analysis; type: cell-based; conditions: hepg2, 24 h
[6] = target: T1, Nuclear receptor subfamily 1 group I member 2; test: Agonist activity at human PXR in human HepG2 cells co-expressing luciferase gene under control of CYP3A4 promoter assessed as transcriptional activation at 10 uM incubated for 24 hrs by luminescence based analysis relative to control
PXR (NR1I2) [7] = target: T3, PXR (NR1I2) (Homo sapiens, UniProt O75469); test: Inverse agonist activity at human PXR in human HepG2 cells co-expressing luciferase gene under control of CYP3A4 promoter assessed as inhibition in receptor basal activity at 10 uM incubated for 24 hrs by luminescence based analysis relative to control; type: cell-based
T3 sequence (O75469 whole entry): T1 sequence (O75469 whole entry)

[8] = target: T1, Nuclear receptor subfamily 1 group I member 2; test: Agonist activity at human PXR in human HepG2 cells co-expressing luciferase gene under control of CYP3A4 promoter assessed as transcriptional activation at 30 uM incubated for 24 hrs by luminescence based analysis; type: cell-based; conditions: hepg2, 24 h
PXR (NR1I2) [9] = target: T3, PXR (NR1I2); test: Antagonist activity at human PXR in human HepG2 cells co-expressing luciferase gene under control of CYP3A4 promoter assessed as inhibition in rifampicin-induced receptor activation at 10 uM incubated for 24 hrs by luminescence based analysis relative to control; type: cell-based
HEK-293T = test: Cytotoxicity against HEK293T cells assessed as reduction in cell viability measured after 24 to 72 hrs by celltiter-glo luminescent cell viability assay; type: toxicity, cell-based; conditions: human, time 24-72 hrs
Procedure, shortened: (§1)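 Cells seeded at 2,500 per well for 1-day or 5,000 per well for 3-day exposure. Viability read by CellTiter-Glo luminescence. Staurosporine (56 μM) set as 100% cytotoxicity. Each concentration run in quadruplicate, at least three times. % cytotoxicity plotted and fitted to a sigmoidal dose–response curve. Means and SDs from three independent experiments.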

[10] = target: T4, Oxysterols receptor LXR-alpha (Homo sapiens) (UniProt Q13133); test: Effect on LXRalpha activity in GeneBLAzer LXRalpha-UAS-bla HEK 293T cells by fluorescence based analysis; type: cell-based
T4 sequence (whole entry): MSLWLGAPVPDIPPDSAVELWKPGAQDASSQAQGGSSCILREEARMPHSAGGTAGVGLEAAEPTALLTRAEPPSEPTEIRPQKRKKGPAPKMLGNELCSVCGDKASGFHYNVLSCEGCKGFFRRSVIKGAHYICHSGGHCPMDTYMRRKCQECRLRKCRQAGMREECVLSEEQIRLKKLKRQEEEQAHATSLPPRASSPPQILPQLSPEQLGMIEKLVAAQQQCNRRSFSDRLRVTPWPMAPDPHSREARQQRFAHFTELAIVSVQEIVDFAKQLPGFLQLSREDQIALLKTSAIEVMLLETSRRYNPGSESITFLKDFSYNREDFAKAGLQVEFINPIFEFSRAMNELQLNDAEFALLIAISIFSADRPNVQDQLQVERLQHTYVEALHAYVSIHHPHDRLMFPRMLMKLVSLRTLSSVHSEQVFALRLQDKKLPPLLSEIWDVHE
Procedure, shortened: (§2)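 Run in agonistic mode (compound alone) or antagonistic mode (compound plus an agonist). Each concentration tested in quadruplicate, at least three times. % activation or % inhibition plotted against concentration, with EC50 or IC50 derived from a sigmoidal dose–response fit.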

HepG2 [11] = test: Effect on CAR activity in human HepG2 cells co-expressing luciferase gene under control of CYP3A4 promoter by luciferase reporter assay; type: cell-based
[12] = target: T5, Bile acid receptor (Homo sapiens) (UniProt Q96RI1); test: Effect on FXR activity in GeneBLAzer FXR-UAS-bla HEK 293T cells by fluorescence based analysis; type: cell-based; procedure, shortened: as §2
T5 sequence (whole entry): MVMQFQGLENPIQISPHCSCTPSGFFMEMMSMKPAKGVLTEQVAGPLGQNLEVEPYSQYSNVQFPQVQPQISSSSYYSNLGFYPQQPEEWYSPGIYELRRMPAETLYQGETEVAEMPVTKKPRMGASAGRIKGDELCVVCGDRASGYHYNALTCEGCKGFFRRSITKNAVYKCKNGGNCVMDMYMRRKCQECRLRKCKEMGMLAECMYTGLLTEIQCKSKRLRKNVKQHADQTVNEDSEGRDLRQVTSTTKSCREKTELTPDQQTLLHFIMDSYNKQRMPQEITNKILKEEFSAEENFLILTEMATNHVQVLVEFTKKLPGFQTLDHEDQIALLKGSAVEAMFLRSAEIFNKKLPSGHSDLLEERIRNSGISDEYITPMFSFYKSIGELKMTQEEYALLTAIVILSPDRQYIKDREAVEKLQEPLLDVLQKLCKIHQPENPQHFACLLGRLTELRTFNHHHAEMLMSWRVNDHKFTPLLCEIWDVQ

[13] = target: T6, Nuclear receptor subfamily 1 group I member 2 (Mus musculus, UniProt O54915); test: Effect on mouse PXR activity by luciferase reporter assay; procedure, shortened: as §2
T6 sequence (O54915 whole entry): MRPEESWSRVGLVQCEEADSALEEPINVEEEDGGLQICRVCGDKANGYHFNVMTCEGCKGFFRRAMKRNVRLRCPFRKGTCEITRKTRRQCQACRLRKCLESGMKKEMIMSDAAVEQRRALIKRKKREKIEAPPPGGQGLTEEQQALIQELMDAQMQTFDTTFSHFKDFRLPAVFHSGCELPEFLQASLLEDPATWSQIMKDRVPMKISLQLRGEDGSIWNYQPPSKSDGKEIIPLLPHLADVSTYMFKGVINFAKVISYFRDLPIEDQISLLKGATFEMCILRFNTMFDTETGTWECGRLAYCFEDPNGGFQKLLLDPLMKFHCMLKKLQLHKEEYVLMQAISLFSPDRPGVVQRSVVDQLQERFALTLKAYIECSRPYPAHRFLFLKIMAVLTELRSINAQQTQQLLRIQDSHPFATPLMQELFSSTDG

[14] = target: T7, Vitamin D3 receptor (Homo sapiens) (UniProt P11473); test: Effect on VDR activity in GeneBLAzer VDR-UAS-bla HEK 293T cells by fluorescence based analysis; type: cell-based; procedure, shortened: as §2
T7 sequence (whole entry): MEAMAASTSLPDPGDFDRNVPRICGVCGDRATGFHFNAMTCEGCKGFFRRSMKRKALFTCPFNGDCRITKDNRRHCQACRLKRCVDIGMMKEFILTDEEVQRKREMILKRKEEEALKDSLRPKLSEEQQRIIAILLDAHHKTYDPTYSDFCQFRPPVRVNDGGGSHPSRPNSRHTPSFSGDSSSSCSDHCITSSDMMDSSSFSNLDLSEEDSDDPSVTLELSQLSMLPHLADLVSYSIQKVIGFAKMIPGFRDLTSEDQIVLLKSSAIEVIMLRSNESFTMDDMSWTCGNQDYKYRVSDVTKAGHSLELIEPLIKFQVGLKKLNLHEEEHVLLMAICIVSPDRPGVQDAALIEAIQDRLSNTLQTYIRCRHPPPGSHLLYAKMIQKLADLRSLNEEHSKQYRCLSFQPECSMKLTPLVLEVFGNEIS

HepG2 [15] = test: Cytotoxicity against human HepG2 cells assessed as reduction in cell viability measured after 24 to 72 hrs by celltiter-glo luminescent cell viability assay; type: toxicity, cell-based; conditions: time 24-72 hrs; procedure, shortened: as §1
[16] = Cytotoxicity against […] Hepa1-6 cells assessed as reduction in cell viability measured after 24 to 72 hrs by celltiter-glo luminescent cell viability assay; type: toxicity, cell-based; conditions: time 24-72 hrs; procedure, shortened: as §1
HepaRG = test: Cytotoxicity against human HepaRG cells assessed as reduction in cell viability measured after 24 to 72 hrs by celltiter-glo luminescent cell viability assay; type: toxicity, cell-based; conditions: time 24-72 hrs; procedure, shortened: as §1

SMILES	INH [2]	EC50 [3]	inhibition at 1.017 h, 10 µM [4]	inhibition at 24 h, 10 µM (PXR (NR1I2) [7])	Activity [8]	further results
CCC[C@@H](C)Oc1ccc(C(C)(C)C)cc1NC(=O)c1nnn(-c2cc(C)ccc2OC)c1C	Not Active	8.1 nM	–	–	–	IC50 [1]: 11 nM
COc1ccc(OC)c(-n2nnc(C(=O)Nc3ccc(NC(C)=O)c(C(C)(C)C)c3)c2C)c1	Not Active	2000 nM	65%	–	–	inhibition (INH) [5]: Not Active; activity at 24 h, 10 µM [6]: 50%
CCCCOc1ccc(NC(=O)c2nnn(-c3cc(OC)ccc3OC)c2C)cc1C(C)(C)C	–	–	–	73%	–	inhibition (INH) ([1]; human, 1.017 h, time 61 min): Not Active
CCCCOc1ccc(C(C)(C)C)cc1NC(=O)c1nnn(-c2cc(OC)ccc2C)c1C	Not Active	1660 nM	10%	–	–	inhibition (INH) [5]: Not Active; activity at 24 h, 10 µM [6]: 16%
CCCC(C)Oc1ccc(C(C)(C)C)cc1NC(=O)c1nnn(-c2cc(OC)ccc2OC)c1C (racemic)	–	–	90%	117%	Not Active	–
COc1ccc(OC)c(-n2nnc(C(=O)Nc3cc(B4OC(C)(C)C(C)(C)O4)cc(C(C)(C)C)c3)c2C)c1	–	–	67%	138%	Not Active	inhibition at 24 h, 10 µM (PXR (NR1I2) [9]): 104%
CCC[C@H](C)Oc1ccc(C(C)(C)C)cc1NC(=O)c1nnn(-c2cc(C)ccc2OC)c1C	Not Active	–	90%	–	Not Active	Activity (HEK-293T): Non-Toxic; IC50 [1]: 4 nM; Activity [10]: inactive; Activity (HepG2 [11]): inactive; Activity [12]: inactive; Activity [13]: Not Active; Activity [14]: inactive; Activity (HepG2 [15]): Non-Toxic; Activity [16]: Non-Toxic; Activity (HepaRG): Non-Toxic
COc1ccc(OC)c(-n2nnc(C(=O)Nc3cc(N(C)C)cc(C(C)(C)C)c3)c2C)c1	–	–	–	–	Not Active	inhibition at 24 h, 10 µM (PXR (NR1I2) [9]): 110%
CCCOc1ccc(C(C)(C)C)cc1NC(=O)c1nnn(-c2cc(OC)ccc2OC)c1C	–	–	79%	114%	Not Active	–
